Experimental data from different studies.
Protocols differ between the studies behind these lines.
CDK16: Cyclin-dependent kinase 16 (CDK16, Homo sapiens, UniProt Q00536)
CDK16 with cyclin Y: Cyclin-dependent kinase 16, with cyclin Y (CDK16, Homo sapiens, UniProt Q00536)

Cc1ccc(C(=O)Nc2ccc(CN3CCN(C)CC3)c(C(F)(F)F)c2)cc1C#Cc1cnc2cccnn12  remaining activity (CDK16; enzyme activity; inhibitor; 23.5 nM): 77%
Cn1c2c(c3ccc(Cl)c(Cl)c31)C(C#N)C(C)(C)NC2=O (stereo not drawn)  ΔTm (CDK16; thermal stability; DSF; 10 µM): 0.7 °C
Cc1ccc(C(=O)NCc2ccsc2)cc1C#Cc1cn(C(C)C)c2ncnc(N)c12  activity vs control (CDK16 with cyclin Y; enzyme activity; inhibitor; 1 µM): 101%
CCN1CCC2(CC1)NC(=O)c1c(c3ccc(Cl)c(Cl)c3n1C)C2C#N (racemic)  ΔTm (CDK16; thermal stability; DSF; 10 µM): 0 °C
Nc1cnc(N2CCc3cc(S(=O)(=O)Nc4c(F)cc(Cl)cc4F)cc(N4CCCC4=O)c32)nc1  remaining binding (CDK16; cell-free assay; competition with immobilised ligand; 1 µM): 98%
c1ccc(CNc2nc(N3CCOc4ccccc43)nc3c2CCCC3)cc1  inhibition (CDK16; target engagement in cells; inhibitor; chemoproteomics; 20 mM): 2.9%
O=C(O)c1cc(-c2ccc(C3CCNCC3)cc2)c2ccc(-c3ccc(C(F)(F)F)cc3)cc2c1  remaining binding (CDK16; cell-free assay; competition with immobilised ligand; 1 µM): 100%
O=C(CSc1nc2nccnc2c(=O)n1CCc1ccccc1)Nc1nccs1  inhibition (CDK16 with cyclin Y; enzyme activity; inhibitor; 10 µM): -7%
CO[C@@H](C)c1c(Nc2ccc([C@@H](N(C)C(=O)C3CCS(=O)(=O)CC3)C(F)(F)F)cc2)cnc2cc(Cl)nn12  remaining binding (CDK16; cell-free assay; competition with immobilised ligand; 1 µM): 72%
Cn1c2c(c3ccccc31)C(C#N)C(C)(C)NC2=O (stereo not drawn)  ΔTm (CDK16; thermal stability; DSF; 10 µM): 0.2 °C
CC(C)(C)c1nc2c(s1)c1nc(N)ncc1c1ccc(NS(=O)(=O)c3c(F)cccc3F)c(F)c12  remaining activity (CDK16 with cyclin Y; enzyme activity; inhibitor; radiometric; 1 µM): 87%
CCS(=O)(=O)c1cc2cc(C[C@](O)(CC(C)(C)c3ccc(F)cc3C(N)=O)C(F)(F)F)[nH]c2cn1  remaining binding (CDK16; cell-free assay; competition with immobilised ligand; 1 µM): 100%
